Results as given in ChEMBL document CHEMBL4118021, “Studies of TAK1-centered polypharmacology with novel covalent TAK1 inhibitors” (Bioorg Med Chem, 2017).
Calls of active or inactive are those of the source. The calls are words filed in the database; no cut-off is given here.

Experiments:
BaF3 [1] = test: Antiproliferative activity against mouse BA/F3 cells harboring KRAS G12D mutant after 72 hrs by CellTiter-Glo assay; assay type: functional, cell-based; details: BaF3, 72 h
SW-620 = test: Antiproliferative activity against human SW620 cells harboring KRAS G12V mutant after 72 hrs by CellTiter-Glo assay; assay type: functional, cell-based; details: SW-620, 72 h
SK-CO-1 = test: Antiproliferative activity against human SKCO1 cells harboring KRAS G12V mutant after 72 hrs by CellTiter-Glo assay; assay type: functional, cell-based; details: SK-CO-1, 72 h
BaF3 [2] = test: Antiproliferative activity against mouse BA/F3 cells harboring KRAS G12D mutant after 72 hrs in presence of IL-3 by CellTiter-Glo assay; assay type: functional, cell-based; details: BaF3, 72 h
ASPC1 = test: Antiproliferative activity against human AsPC1 cells harboring KRAS G12D mutant after 72 hrs by CellTiter-Glo assay; assay type: functional, cell-based; details: ASPC1, 72 h
[3] = target: T1, Mitogen-activated protein kinase kinase kinase 7 (Homo sapiens) (UniProt O43318); test: Inhibition of biotin-labeled N-(2-(2-(2-(2-(4-(4-((4-((2-Acrylamidophenyl)amino)-5-chloropyrimidin-2-yl)amino)phenyl)piperazin-1-yl)ethoxy)ethoxy)ethoxy)ethyl)-5-((3aS,4S,6aR)-2-oxohexahydro-1H-thieno[3,4-d]imidazol-4-yl)pentanamide probe binding to TAK1 in human NCI-H358 cells at 10 uM after 6 hrs by immunoblot based competitive pull down assay; assay type: cell-based
T1 sequence (whole entry): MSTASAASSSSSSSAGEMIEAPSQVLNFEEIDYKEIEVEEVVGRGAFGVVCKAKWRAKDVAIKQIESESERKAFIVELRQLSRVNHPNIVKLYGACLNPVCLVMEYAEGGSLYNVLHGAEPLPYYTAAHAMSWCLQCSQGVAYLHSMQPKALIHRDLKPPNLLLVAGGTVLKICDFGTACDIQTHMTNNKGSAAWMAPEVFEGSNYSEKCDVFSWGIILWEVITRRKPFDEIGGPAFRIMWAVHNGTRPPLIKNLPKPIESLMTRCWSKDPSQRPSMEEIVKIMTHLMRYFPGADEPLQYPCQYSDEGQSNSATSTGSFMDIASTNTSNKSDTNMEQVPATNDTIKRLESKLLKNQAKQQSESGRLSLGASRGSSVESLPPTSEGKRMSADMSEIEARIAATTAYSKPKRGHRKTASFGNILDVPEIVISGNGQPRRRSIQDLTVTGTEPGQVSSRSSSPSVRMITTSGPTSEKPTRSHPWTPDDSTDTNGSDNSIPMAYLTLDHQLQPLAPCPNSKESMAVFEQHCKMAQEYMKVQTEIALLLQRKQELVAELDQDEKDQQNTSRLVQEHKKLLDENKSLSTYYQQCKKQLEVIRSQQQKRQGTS
In short: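 H358 cells given 1 or 10 μM compound for 6 h, medium removed, cells rinsed twice with cold PBS and lysed in MPER buffer. Lysates incubated overnight at 4 °C with 1 μM biotinylated covalent probe, captured on streptavidin beads, and TAK1 recovery assessed by immunoblotting with anti-TAK1 antibody.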

[4] = target: T1, Mitogen-activated protein kinase kinase kinase 7 (Homo sapiens); test: Inhibition of TAK1 in RA patient-derived synovial fibroblasts assessed as inhibition of IL-1alpha-induced cytokine secretion at 3 uM preincubated for 3 hrs followed by IL-1alpha stimulation measured after 18 hrs by sandwich immunoassay
In short: (§1)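 Primary RA synovial fibroblasts (donor RA2159) seeded 1000 cells/well and grown ~24 h at 37 °C, 5% CO2. Starved overnight in basal medium, then ~4 h in basal medium with 0.1% BSA. Two adjacent wells pooled per replicate, in biological duplicate. Supernatants diluted 1:3 and run on Luminex 27-plex/21-plex sandwich immunoassays for 48 analytes, with spiked-ligand and mock-supernatant background controls.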

[5] = Antiproliferative activity against human SW156 cells harboring wild type KRAS after 72 hrs by CellTiter-Glo assay; assay type: functional, cell-based
PANC-1 = test: Antiproliferative activity against human PANC1 cells harboring KRAS G12D mutant after 72 hrs by CellTiter-Glo assay; assay type: functional, cell-based; details: PANC-1, 72 h
[6] = target: T1, Mitogen-activated protein kinase kinase kinase 7 (Homo sapiens); test: Inhibition of TAK1 in RA patient-derived synovial fibroblasts assessed as inhibition of TNFalpha-induced cytokine secretion at 3 uM preincubated for 3 hrs followed by TNFalpha stimulation measured after 18 hrs by sandwich immunoassay; in short: as §1
[7] = Antiproliferative activity against human URMC6 cells harboring wild type KRAS after 72 hrs by CellTiter-Glo assay; assay type: functional, cell-based
[8] = target: T1, Mitogen-activated protein kinase kinase kinase 7 (Homo sapiens); test: Inhibition of TAK1 in RA patient-derived synovial fibroblasts assessed as inhibition of poly(I:C)-induced cytokine secretion at 3 uM preincubated for 3 hrs followed by poly(I:C) stimulation measured after 18 hrs by sandwich immunoassay; in short: as §1
MOLM-14 = test: Antiproliferative activity against human MOLM14 cells harboring FLT3-ITD mutant at […] to […] nM after 72 hrs by CellTiter-Glo assay; assay type: functional, cell-based
U-937 = test: Antiproliferative activity against human U937 cells at […] to […] nM after 72 hrs by CellTiter-Glo assay; assay type: functional, cell-based
[9] = target: T2, Mitogen-activated protein kinase kinase kinase 7 (Homo sapiens, UniProt O43318); test: Inhibition of TAK1 (unknown origin) by LanthaScreen assay
T2 sequence (O43318 whole entry): T1 sequence (whole entry)

BaF3 [10] = test: Antiproliferative activity against mouse BA/F3 cells after 72 hrs by CellTiter-Glo assay; assay type: cell-based; details: BaF3, 72 h
BaF3 [11] = test: Antiproliferative activity against mouse BA/F3 cells harboring NRAS G12D mutant after 72 hrs by CellTiter-Glo assay; assay type: functional, cell-based; details: BaF3, 72 h
In short: (§2)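 Ba/F3 parental or RAS-transformed cells were seeded at 1000 viable cells/well, without or with IL-3 as the line states, at 37 °C and 5% CO2. After 4 h, nine four-fold serial dilutions were added in triplicate (final 0.5–30,000 nM, 0.3% DMSO). DMSO wells served as 100% viability.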

NALM-6 = test: Antiproliferative activity against human NALM6 cells harboring NARS A146T mutant at […] to […] nM after 72 hrs by CellTiter-Glo assay; assay type: functional, cell-based
BaF3 [12] = test: Antiproliferative activity against mouse BA/F3 cells harboring NRAS G12D mutant after 72 hrs in presence of IL-3 by CellTiter-Glo assay; assay type: functional, cell-based; details: BaF3, 72 h; in short: as §2
HEL = test: Antiproliferative activity against human HEL cells at […] to […] nM after 72 hrs by CellTiter-Glo assay; assay type: functional, cell-based
NCI-H23 = test: Antiproliferative activity against human NCI-H23 cells harboring KRAS G12C mutant after 72 hrs by CellTiter-Glo assay; assay type: functional, cell-based; details: NCI-H23, 72 h
In short: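 NCI-H23 or NCI-H358 cells seeded at 2000 cells/well and grown 48 h before drug. Varying doses were added and cells incubated 72 h. Viability was read as CellTiter-Glo luminescence, and growth-inhibition IC50 was calculated from dose-response curves.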

[13] = Increase in secretion of basic-FGF in TNFalpha activated RA patient-derived synovial fibroblasts at 0.6 to 3 uM preincubated for 3 hrs followed by TNFalpha stimulation measured after 18 hrs by sandwich immunoassay; details: human
In short: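 Primary RA patient synovial fibroblasts (donor RA2159) were seeded at 1000 cells/well, grown about 24 h, then starved overnight and again about 4 h in basal medium with 0.1% BSA. Cells were pre-incubated 3 h with inhibitor (0.6 or 3 μM) or DMSO, then stimulated 18 h with 10 ng/mL TNFα. Paired wells were pooled, in biological duplicate. Pooled supernatants were diluted 1:3 and read on Luminex bead sandwich immunoassays, with mock-medium background and spiked-ligand controls.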

**Q.** Which results are given for `Cn1cnc2c(F)c(Nc3ccc(Br)cc3Cl)c(C(=O)NOCCO)cc21` [SELUMETINIB]?
**A.** IC50 (BaF3 [1]): 100 nM; IC50 (SW-620): 15 nM; IC50 (SK-CO-1): 117 nM; IC50 (BaF3 [2]): > 10000 nM; IC50 (ASPC1): 64.2 nM

**Q.** Which results are given for `CCC(=O)Nc1ccccc1Oc1nc(Nc2ccc(N3CCN(C)CC3)cc2)ncc1Cl`?
**A.** IC50 (BaF3 [1]): 191 nM; inhibition [3]: inactive; inhibition [4]: inactive; IC50 (SW-620): 707 nM; IC50 [5]: 3730 nM; IC50 (SK-CO-1): 213 nM; IC50 (BaF3 [2]): 60 nM; IC50 (PANC-1): 1360 nM; inhibition [6]: inactive; IC50 [7]: 444 nM; IC50 (ASPC1): 2700 nM; inhibition [8]: inactive

**Q.** With `CCC(=O)Nc1ccccc1Oc1nc(Nc2cnn(CCOC)c2)ncc1Cl` as the compound, how does the Activity (MOLM-14) read?
**A.** Active

**Q.** And the IC50 (BaF3 [1])?
**A.** 923 nM

**Q.** And the inhibition [3]?
**A.** inactive

**Q.** And the Activity (U-937)?
**A.** Active

**Q.** And the inhibition [4]?
**A.** inactive

**Q.** And the IC50 (SW-620)?
**A.** 1650 nM

**Q.** And the IC50 (SK-CO-1)?
**A.** 2620 nM

**Q.** And the IC50 [9]?
**A.** 1230 nM

**Q.** And the IC50 (BaF3 [2])?
**A.** 3600 nM

**Q.** What about the IC50 (BaF3 [10]) of the same compound?
**A.** 2080 nM

**Q.** What about the inhibition [6] of the same compound?
**A.** inactive

**Q.** And the IC50 [7]?
**A.** 1490 nM

**Q.** What about the IC50 (ASPC1) of the same compound?
**A.** 5020 nM

**Q.** And the inhibition [8]?
**A.** inactive

**Q.** For `C=CC(=O)Oc1ccccc1Nc1nc(Nc2ccc(N3CCOCC3)cc2)ncc1Cl`, which Activity (MOLM-14) is on record?
**A.** Active

**Q.** And the IC50 (BaF3 [1])?
**A.** 56 nM

**Q.** What about the IC50 (BaF3 [11]) of the same compound?
**A.** 47 nM

**Q.** And the Activity (NALM-6)?
**A.** inactive

**Q.** And the Activity (U-937)?
**A.** Active

**Q.** What about the IC50 (BaF3 [12]) of the same compound?
**A.** 390 nM

**Q.** What about the IC50 [9] of the same compound?
**A.** 4.4 nM

**Q.** And the IC50 (BaF3 [2])?
**A.** 745 nM

**Q.** And the IC50 (BaF3 [10])?
**A.** 423 nM

**Q.** And the Activity (HEL)?
**A.** inactive

**Q.** For `C=CC(=O)Nc1ccccc1Oc1nc(Nc2ccc(N3CCN(C)CC3)cc2)ncc1C`, which IC50 (BaF3 [1]) is on record?
**A.** 113 nM

**Q.** What about the IC50 [9] of the same compound?
**A.** 92 nM

**Q.** And the IC50 (BaF3 [2])?
**A.** 357 nM

**Q.** And the IC50 (BaF3 [10])?
**A.** 385 nM

**Q.** For `C=CC(=O)Nc1ccccc1Oc1nc(Nc2cnn(C3CCOCC3)c2)ncc1Cl`, which IC50 (BaF3 [1]) is on record?
**A.** 69 nM

**Q.** And the IC50 [9]?
**A.** 4.6 nM

**Q.** What about the IC50 (BaF3 [2]) of the same compound?
**A.** 719 nM

**Q.** Which results are given for `C=CC(=O)Nc1cc(NC(C)=O)ccc1Nc1nc(Nc2ccc(N3CCN(C)CC3)cc2)ncc1Cl`?
**A.** IC50 (BaF3 [1]): 1350 nM; IC50 [9]: 1640 nM; IC50 (BaF3 [2]): 3730 nM

**Q.** Which IC50 (BaF3 [1]) does the source give for `C=CC(=O)Nc1ccccc1Oc1nc(Nc2ccc(N3CCN(C)CC3)cc2)ncc1C1CC1` here?
**A.** 181 nM

**Q.** What about the IC50 [9] of the same compound?
**A.** 57 nM

**Q.** And the IC50 (BaF3 [2])?
**A.** 1190 nM

**Q.** What about the IC50 (BaF3 [10]) of the same compound?
**A.** 1340 nM

**Q.** Which results are given for `C=CC(=O)Nc1ccccc1Oc1nc(Nc2ccc(N3CCN(C)CC3)cc2)nc(N)c1Cl`?
**A.** IC50 [9]: 2750 nM; IC50 (BaF3 [2]): 3530 nM

**Q.** Which IC50 (NCI-H23) does the source give for `Cn1c(=O)n(-c2ccc(C(C)(C)C#N)cc2)c2c3cc(-c4cnc5ccccc5c4)ccc3ncc21` [DACTOLISIB] here?
**A.** 1000 nM

**Q.** For `CCN1CCN(Cc2ccc(NC(=O)c3ccc(C)c(Oc4ccnc5[nH]ccc45)c3)cc2C(F)(F)F)CC1`, which Activity [13] is on record?
**A.** Non-Toxic
